Series [1] deals with HBV DNA in HBV-expressed HepG2.2.15 cells. As to the kind of experiment: In vitro anti-HBV activity in HepG2.2.15 cell line. It counts as cell-based. The conditions noted are these: Hepatitis B virus, HepG2.2.15, 144 h, read-out: % HBV DNA remaining. The essentials:
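HepG2.2.15 cells were seeded at 5 × 10^5 per well in high-glucose DMEM with 10% heat-inactivated FBS, 300 mg L−1 G418, 1% non-essential amino acids and antibiotic–antimycotic, then held overnight at 37 °C, 5% CO2. Compound or 0.5% DMSO was given for 3 days, then renewed for 3 more days. Intracellular HBV DNA was measured by qPCR as % remaining versus vehicle; EC50 came from a 4-parameter nonlinear fit.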

A further series concerns the target T1, CYP2A6 (Homo sapiens, UniProt P11509).
T1 sequence (P11509 1-494): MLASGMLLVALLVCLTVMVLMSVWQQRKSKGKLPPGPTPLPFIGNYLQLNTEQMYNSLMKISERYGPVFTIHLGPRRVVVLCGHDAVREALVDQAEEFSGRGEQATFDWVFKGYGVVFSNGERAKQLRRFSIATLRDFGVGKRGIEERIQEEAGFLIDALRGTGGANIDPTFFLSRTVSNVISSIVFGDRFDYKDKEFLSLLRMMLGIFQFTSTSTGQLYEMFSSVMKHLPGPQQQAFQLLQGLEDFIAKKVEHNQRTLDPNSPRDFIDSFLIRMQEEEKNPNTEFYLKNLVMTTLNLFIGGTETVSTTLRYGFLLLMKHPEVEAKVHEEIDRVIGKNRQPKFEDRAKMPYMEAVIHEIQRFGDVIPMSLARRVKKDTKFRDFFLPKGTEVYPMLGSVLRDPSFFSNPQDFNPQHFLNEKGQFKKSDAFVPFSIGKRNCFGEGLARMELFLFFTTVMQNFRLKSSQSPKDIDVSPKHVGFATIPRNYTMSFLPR
Briefly: CYP450 inhibition in human liver microsomes. It counts as in vitro ADME. The conditions noted are these: pooled human liver microsomes, pH 7.4, probe coumarin (1.5 μM). Summed up: (§1)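 Test compound at 10 μM with pooled human liver microsomes (0.2 mg mL−1) and a cocktail of 10 CYP probe substrates. Buffer was 100 mM potassium phosphate, pH 7.4, with 3.3 mM MgCl2, at 37 °C. β-NADPH (1.3 mM) started the reaction. After 10 min, ice-cold 3% formic acid in 5% acetonitrile stopped it. Centrifuged samples went to LC-MS/MS; each metabolite's formation is given as % inhibition versus control.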
(In general: Liver microsomes are vesicles of endoplasmic reticulum, rich in cytochrome P450 enzymes.)

The target of a further series is T2, CYP2C8 (Homo sapiens, UniProt P10632).
T2 sequence (P10632 1-490): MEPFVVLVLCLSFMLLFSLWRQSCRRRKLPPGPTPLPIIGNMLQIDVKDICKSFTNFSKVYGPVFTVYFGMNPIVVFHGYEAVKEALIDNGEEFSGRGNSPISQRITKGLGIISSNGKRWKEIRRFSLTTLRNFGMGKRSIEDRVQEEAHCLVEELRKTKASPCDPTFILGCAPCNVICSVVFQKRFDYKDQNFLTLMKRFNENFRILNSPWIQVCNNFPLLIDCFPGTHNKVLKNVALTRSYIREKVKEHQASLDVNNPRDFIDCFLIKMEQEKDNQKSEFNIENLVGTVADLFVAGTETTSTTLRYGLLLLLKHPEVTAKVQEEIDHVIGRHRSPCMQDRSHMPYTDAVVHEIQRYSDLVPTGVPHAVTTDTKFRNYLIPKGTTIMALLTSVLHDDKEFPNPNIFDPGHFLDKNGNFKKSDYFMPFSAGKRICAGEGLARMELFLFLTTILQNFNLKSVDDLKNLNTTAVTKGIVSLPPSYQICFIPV
As to the kind of experiment: CYP450 inhibition in human liver microsomes. Type of series: in vitro ADME. The conditions noted are these: pooled human liver microsomes, pH 7.4, probe amodiaquine (1 μM). The essentials:
as §1

Series [2] in a line: In vitro microsomal stability. It counts as in vitro ADME. The conditions noted are these: human liver microsomes, 1 μM, Table 3. Summed up:
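Compound (1 μM) with pooled human liver microsomes (0.4 mg mL−1) in 100 mM potassium phosphate, pH 7.4, with 3.3 mM MgCl2 and 1.3 mM β-NADPH. Organic solvent was ≤1%, at 37 °C. Time-point samples were quenched with ice-cold acetonitrile containing internal standard, centrifuged, and the supernatants analysed by LC-MS/MS. Results are intrinsic clearance.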

The next series deals with CYP2D6 (Homo sapiens, UniProt P10635). Briefly: CYP450 inhibition in human liver microsomes. The conditions noted are these: pooled human liver microsomes, pH 7.4, probe dextromethorphan (2.5 μM). Type of series: in vitro ADME. Summed up: as §1
Sequence of CYP2D6 (P10635 whole entry): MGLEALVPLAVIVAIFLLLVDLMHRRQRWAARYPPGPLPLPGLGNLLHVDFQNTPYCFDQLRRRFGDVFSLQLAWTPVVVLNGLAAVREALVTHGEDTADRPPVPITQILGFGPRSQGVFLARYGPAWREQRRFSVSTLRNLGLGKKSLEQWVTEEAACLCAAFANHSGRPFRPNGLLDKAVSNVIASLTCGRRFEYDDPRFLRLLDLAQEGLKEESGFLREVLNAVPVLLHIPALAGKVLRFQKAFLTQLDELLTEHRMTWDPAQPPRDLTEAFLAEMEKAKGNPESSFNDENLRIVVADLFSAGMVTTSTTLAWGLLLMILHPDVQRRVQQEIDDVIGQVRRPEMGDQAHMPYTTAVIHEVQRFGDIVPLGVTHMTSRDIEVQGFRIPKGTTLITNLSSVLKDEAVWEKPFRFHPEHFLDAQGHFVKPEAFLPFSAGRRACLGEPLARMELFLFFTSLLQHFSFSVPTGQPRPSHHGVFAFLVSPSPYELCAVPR

As usually defined, the inhibition is the drop in the measured response relative to a control, in per cent. In the case of `O=C(Nc1cc(F)c(F)c(F)c1)[C@H]1CCN(C(=O)c2cc3cnccc3[nH]2)C1` [CU04, (S)-1-(1H-Pyrrolo[3,2-c]pyridine-2-carbonyl)-N-(3,4,5-trifluorophenyl)pyrrolidine-3-carboxamide], in series [1], the activity at 1 µM is 67%. In addition, the inhibition at 10 min, 10 µM turned out to be 57% against CYP2A6, 55% against CYP2C8 and 82% against CYP2D6. The same compound had a CLint in series [2] of 1.1 μL per min per mg protein.

For the origin of these results see PMC10556424 (RSC Advances, 2023).
